Assay results published in ChEMBL document CHEMBL2346534, “Design, synthesis and in vitro anti-proliferative activity of 4,6-quinazolinediamines as potent EGFR-TK inhibitors” (Eur J Med Chem, 2013).

Experiments:
Assay type in all cases: functional
OVCAR-8 = test: Cytotoxicity against human OVCAR8 cells assessed as cell growth at 10^-5 M after 48 hrs by SRB assay; conditions: OVCAR-8, 48 h, read-out: Activity
In short: (§1)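 NCI 60-panel single-dose primary screen at 10^-5 M. Cells are grown in RPMI 1640 with 5% FBS and 2 mM L-glutamine and preincubated 24 h at 37 °C. Drug exposure is 48 h. Cells are TCA-fixed, stained with SRB and absorbance is read at 515 nm. Results are reported as percent growth of treated cells versus untreated controls, corrected using time-zero plates.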

PC-3 = test: Cytotoxicity against human PC3 cells assessed as cell growth at 10^-5 M after 48 hrs by SRB assay; conditions: PC-3, 48 h, read-out: Activity; in short: as §1
ACHN = test: Cytotoxicity against human ACHN cells assessed as cell growth at 10^-5 M after 48 hrs by SRB assay; conditions: read-out: Activity
In short: (§2)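 NCI 60 single-dose screen at 10^-5 M. Cells in RPMI 1640 with 5% FBS and 2 mM L-glutamine, preincubated 24 h at 37 °C/5% CO2. Drug from DMSO stock, then 48 h exposure. TCA fixation, SRB staining, absorbance at 515 nm. Result given as percent growth of treated cells relative to untreated control.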

OVCAR-4 = test: Cytotoxicity against human OVCAR4 cells assessed as cell growth at 10^-5 M after 48 hrs by SRB assay; conditions: OVCAR-4, 48 h, read-out: Activity; in short: as §1
A549 = test: Cytotoxicity against human A549 cells assessed as cell growth at 10^-5 M after 48 hrs by SRB assay; conditions: A549, 48 h, read-out: Activity; in short: as §2
NCI-H522 = test: Cytotoxicity against human NCI-H522 cells assessed as cell growth at 10^-5 M after 48 hrs by SRB assay; conditions: NCI-H522, 48 h, read-out: Activity; in short: as §1
SK-MEL-2 = test: Cytotoxicity against human SK-MEL-2 cells assessed as cell growth at 10^-5 M after 48 hrs by SRB assay; conditions: SK-MEL-2, 48 h, read-out: Activity; in short: as §1
HOP-92 = test: Cytotoxicity against human HOP92 cells assessed as cell growth at 10^-5 M after 48 hrs by SRB assay; conditions: HOP-92, 48 h, read-out: Activity; in short: as §2
HL-60(TB) = test: Cytotoxicity against human HL-60(TB) cells assessed as cell growth at 10^-5 M after 48 hrs by SRB assay; conditions: HL-60, 48 h, read-out: Activity
In short: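 NCI 60-panel single-dose screen. Cells were grown in RPMI 1640 with 5% FBS and 2 mM L-glutamine, preincubated 24 h, then exposed to compound at 10^-5 M (from DMSO stock) for 48 h at 37 °C, 5% CO2. Settled suspension cells were TCA-fixed and SRB-stained, with absorbance read at 515 nm. The value is percent growth of treated versus untreated control cells.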

BT-549 = test: Cytotoxicity against human BT549 cells assessed as cell growth at 10^-5 M after 48 hrs by SRB assay; conditions: BT-549, 48 h, read-out: Activity; in short: as §2
KM12 = test: Cytotoxicity against human KM12 cells assessed as cell growth at 10^-5 M after 48 hrs by SRB assay; conditions: KM12, 48 h, read-out: Activity; in short: as §2
COLO 205 = test: Cytotoxicity against human COLO205 cells assessed as cell growth at 10^-5 M after 48 hrs by SRB assay; conditions: COLO 205, 48 h, read-out: Activity; in short: as §2
UO-31 = test: Cytotoxicity against human UO31 cells assessed as cell growth at 10^-5 M after 48 hrs by SRB assay; conditions: UO-31, 48 h, read-out: Activity
In short: (§3)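 NCI primary single-dose screen at 10^-5 M. Cells grown in RPMI 1640 with 5% FBS and 2 mM L-glutamine, given 24 h before drug addition, then 48 h exposure at 37 °C, 5% CO2. Cells TCA-fixed, stained with SRB, read at 515 nm. Reported as percent growth of treated cells relative to untreated controls.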

[1] = Cytotoxicity against human EKVX cells assessed as cell growth at 10^-5 M after 48 hrs by SRB assay; conditions: read-out: Activity; in short: as §2
LOX IMVI = test: Cytotoxicity against human LOXIMVI cells assessed as cell growth at 10^-5 M after 48 hrs by SRB assay; conditions: read-out: Activity; in short: as §2
SNB-75 = test: Cytotoxicity against human SNB75 cells assessed as cell growth at 10^-5 M after 48 hrs by SRB assay; conditions: SNB-75, 48 h, read-out: Activity; in short: as §1
HCT-15 = test: Cytotoxicity against human HCT15 cells assessed as cell growth at 10^-5 M after 48 hrs by SRB assay; conditions: HCT-15, 48 h, read-out: Activity; in short: as §2
NCI-H23 = test: Cytotoxicity against human NCI-H23 cells assessed as cell growth at 10^-5 M after 48 hrs by SRB assay; conditions: NCI-H23, 48 h, read-out: Activity; in short: as §1
Hs-578T = test: Cytotoxicity against human Hs578T cells assessed as cell growth at 10^-5 M after 48 hrs by SRB assay; conditions: read-out: Activity; in short: as §2
HT-29 = test: Cytotoxicity against human HT-29 cells assessed as cell growth at 10^-5 M after 48 hrs by SRB assay; conditions: HT-29, 48 h, read-out: Activity; in short: as §2
RPMI-8226 = test: Cytotoxicity against human RPMI8226 cells assessed as cell growth at 10^-5 M after 48 hrs by SRB assay; conditions: RPMI-8226, 48 h, read-out: Activity; in short: as §1
RXF 393 = test: Cytotoxicity against human RXF393 cells assessed as cell growth at 10^-5 M after 48 hrs by SRB assay; conditions: RXF 393, 48 h, read-out: Activity; in short: as §1
OVCAR-5 = test: Cytotoxicity against human OVCAR5 cells assessed as cell growth at 10^-5 M after 48 hrs by SRB assay; conditions: OVCAR-5, 48 h, read-out: Activity; in short: as §1
DU-145 = test: Cytotoxicity against human DU145 cells assessed as cell growth at 10^-5 M after 48 hrs by SRB assay; conditions: DU-145, 48 h, read-out: Activity; in short: as §2
UACC-257 = test: Cytotoxicity against human UACC257 cells assessed as cell growth at 10^-5 M after 48 hrs by SRB assay; conditions: UACC-257, 48 h, read-out: Activity; in short: as §3
TK-10 = test: Cytotoxicity against human TK10 cells assessed as cell growth at 10^-5 M after 48 hrs by SRB assay; conditions: TK-10, 48 h, read-out: Activity; in short: as §3
SK-MEL-5 = test: Cytotoxicity against human SK-MEL-5 cells assessed as cell growth at 10^-5 M after 48 hrs by SRB assay; conditions: SK-MEL-5, 48 h, read-out: Activity; in short: as §1
OVCAR-3 = test: Cytotoxicity against human OVCAR3 cells assessed as cell growth at 10^-5 M after 48 hrs by SRB assay; conditions: OVCAR-3, 48 h, read-out: Activity; in short: as §1

SMILES: C#Cc1cccc(Nc2ncnc3ccc(N/C=C(\C#N)C(=O)OCC)cc23)c1
- growth at 10 µM (OVCAR-8): 94.8%
- growth at 10 µM (PC-3): 91.4%
- growth at 10 µM (ACHN): 63.1%
- growth at 10 µM (OVCAR-4): 94%
- growth at 10 µM (A549): 85.1%
- growth at 10 µM (NCI-H522): 86.3%
- growth at 10 µM (SK-MEL-2): 123%
- growth at 10 µM (HOP-92): 90.3%
- growth at 10 µM (HL-60(TB)): 97.5%
- growth at 10 µM (BT-549): 99.6%
- growth at 10 µM (KM12): 98.1%
- growth at 10 µM (COLO 205): 104%
- growth at 10 µM (UO-31): 58.6%
- growth at 10 µM [1]: 31.9%
- growth at 10 µM (LOX IMVI): 103%
- growth at 10 µM (SNB-75): 92.5%
- growth at 10 µM (HCT-15): 94.2%
- growth at 10 µM (NCI-H23): 98.2%
- growth at 10 µM (Hs-578T): 103%
- growth at 10 µM (HT-29): 98%
- growth at 10 µM (RPMI-8226): 101%
- growth at 10 µM (RXF 393): 92.9%
- growth at 10 µM (OVCAR-5): 89.5%
- growth at 10 µM (DU-145): 69.9%
- growth at 10 µM (UACC-257): 99.8%
- growth at 10 µM (TK-10): 65.5%
- growth at 10 µM (SK-MEL-5): 89.4%
- growth at 10 µM (OVCAR-3): 78.7%

SMILES: NC(=O)Nc1ccc2ncnc(Nc3cccc(O)c3)c2c1
- growth at 10 µM (OVCAR-8): 98.9%
- growth at 10 µM (PC-3): 102%
- growth at 10 µM (ACHN): 103%
- growth at 10 µM (OVCAR-4): 112%
- growth at 10 µM (A549): 93.5%
- growth at 10 µM (NCI-H522): 102%
- growth at 10 µM (HOP-92): 78%
- growth at 10 µM (HL-60(TB)): 105%
- growth at 10 µM (BT-549): 108%
- growth at 10 µM (KM12): 96.1%
- growth at 10 µM (COLO 205): 94.7%
- growth at 10 µM (UO-31): 80.1%
- growth at 10 µM [1]: 82.6%
- growth at 10 µM (LOX IMVI): 101%
- growth at 10 µM (SNB-75): 102%
- growth at 10 µM (HCT-15): 108%
- growth at 10 µM (NCI-H23): 100%
- growth at 10 µM (Hs-578T): 105%
- growth at 10 µM (HT-29): 106%
- growth at 10 µM (RPMI-8226): 112%
- growth at 10 µM (RXF 393): 111%
- growth at 10 µM (OVCAR-5): 98.1%
- growth at 10 µM (DU-145): 90.4%
- growth at 10 µM (UACC-257): 99.8%
- growth at 10 µM (TK-10): 103%
- growth at 10 µM (SK-MEL-5): 101%
- growth at 10 µM (OVCAR-3): 82.8%

SMILES: NC(=O)Nc1ccc2ncnc(Nc3ccc(Cl)cc3)c2c1
- growth at 10 µM (OVCAR-8): 89.5%
- growth at 10 µM (PC-3): 79%
- growth at 10 µM (ACHN): 47.4%
- growth at 10 µM (OVCAR-4): 91.9%
- growth at 10 µM (A549): 72.5%
- growth at 10 µM (NCI-H522): 66.2%
- growth at 10 µM (SK-MEL-2): 127%
- growth at 10 µM (HOP-92): 74.2%
- growth at 10 µM (HL-60(TB)): 99.9%
- growth at 10 µM (BT-549): 92.4%
- growth at 10 µM (KM12): 98.5%
- growth at 10 µM (COLO 205): 101%
- growth at 10 µM (UO-31): 58%
- growth at 10 µM [1]: 22.4%
- growth at 10 µM (LOX IMVI): 95.5%
- growth at 10 µM (SNB-75): 95%
- growth at 10 µM (HCT-15): 93.1%
- growth at 10 µM (NCI-H23): 100%
- growth at 10 µM (Hs-578T): 87.8%
- growth at 10 µM (HT-29): 91.6%
- growth at 10 µM (RPMI-8226): 101%
- growth at 10 µM (RXF 393): 93.7%
- growth at 10 µM (OVCAR-5): 83.6%
- growth at 10 µM (DU-145): 52%
- growth at 10 µM (UACC-257): 100%
- growth at 10 µM (TK-10): 26.5%
- growth at 10 µM (SK-MEL-5): 89.2%
- growth at 10 µM (OVCAR-3): 74.2%
